Screening data deposited in PubChem by several laboratories.
Only some compounds are listed: those with a hit (about 3.6% of all), similar ones and a draw of the others.
PolyA inhibitor: yeast polyadenylation inhibition; S. cerevisiae SKY197-pL101 polyadenylation reporter, beta-gal luminescence; efflux-impaired pdr1/pdr3 knockout yeast; score 100 = 6 SD above DMSO; activity score, % at 12 µM; hit rate 0.02% among 300,000; AID 1875;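 active = lowest replicate activity score at least 50, where 100 means six control SD above control mean; inconclusive = lowest score under 50 but half or more replicates reach 50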;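 also: yeast exposed to compound for 9 h at 30 °C; higher score means more reporter readthrough which indicates perturbed polyadenylation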
PERK inh: blocks human PERK kinase. Q9NZJ5. CHO PERK-DD fusion, SEAP luminescence translation reporter. inhibition, % at 5.6 µM. hit rate 0.17% among 220,000. AID 1416;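 active = inhibition above the mean inhibition of all tested compounds plus 3 SD, set separately per screening campaign, cut at about 2.9% in these data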;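 also: PERK kinase domain activated by AP20187 dimerizer at 100 nM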
Target sequence (Q9NZJ5 whole entry, looked up, the tested form may be a part): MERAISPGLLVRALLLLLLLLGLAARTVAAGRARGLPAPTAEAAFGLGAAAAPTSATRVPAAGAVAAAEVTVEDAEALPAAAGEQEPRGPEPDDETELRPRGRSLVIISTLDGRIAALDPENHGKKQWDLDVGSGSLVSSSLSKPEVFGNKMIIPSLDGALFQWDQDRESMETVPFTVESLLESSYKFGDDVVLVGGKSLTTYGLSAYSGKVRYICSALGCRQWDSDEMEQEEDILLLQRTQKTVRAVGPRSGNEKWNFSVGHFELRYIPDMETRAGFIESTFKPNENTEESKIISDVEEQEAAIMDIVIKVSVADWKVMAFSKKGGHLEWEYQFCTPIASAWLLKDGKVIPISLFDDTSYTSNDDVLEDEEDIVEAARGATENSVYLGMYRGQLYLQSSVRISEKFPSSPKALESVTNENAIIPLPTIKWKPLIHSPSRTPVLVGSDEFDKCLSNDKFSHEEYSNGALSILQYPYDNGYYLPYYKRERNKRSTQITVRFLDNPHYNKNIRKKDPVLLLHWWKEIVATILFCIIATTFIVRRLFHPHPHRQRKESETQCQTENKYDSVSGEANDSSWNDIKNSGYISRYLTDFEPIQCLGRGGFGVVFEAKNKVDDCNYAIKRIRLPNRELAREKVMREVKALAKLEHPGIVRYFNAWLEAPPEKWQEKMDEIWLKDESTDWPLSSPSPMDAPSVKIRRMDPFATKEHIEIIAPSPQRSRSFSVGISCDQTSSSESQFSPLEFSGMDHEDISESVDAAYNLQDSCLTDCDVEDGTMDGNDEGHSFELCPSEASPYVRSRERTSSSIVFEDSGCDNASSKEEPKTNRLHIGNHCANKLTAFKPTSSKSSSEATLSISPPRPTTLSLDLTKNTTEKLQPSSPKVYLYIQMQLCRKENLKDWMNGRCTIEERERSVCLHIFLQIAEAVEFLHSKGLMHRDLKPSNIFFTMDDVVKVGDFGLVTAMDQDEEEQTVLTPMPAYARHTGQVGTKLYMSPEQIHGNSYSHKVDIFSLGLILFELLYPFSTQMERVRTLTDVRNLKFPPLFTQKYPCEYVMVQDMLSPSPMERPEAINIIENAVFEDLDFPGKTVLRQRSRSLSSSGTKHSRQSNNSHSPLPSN
AHR activator: human AHR activation | AHR-responsive luciferase reporter cells, luminescence | hit rate 2.5% among 320,000 | activation, % at 5 µM | P35869; in the data active = activation above about 47%
HSF1 inhib: HSF1 inhibition | NIH3T3-HGL HSE-luciferase, MG132-induced, luminescence 8 h; active compounds read low | activity change, negative = inhibition, % at 7.5 µM (by protocol) | hit rate 0.77% among 300,000;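 active = more than half of replicate wells show activity change below -50%, luminescence cut by over half; inconclusive = some wells, but at most half, below -50%; inactive = no replicate well below -50%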;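 also: luciferase reports HSF-1 transcriptional activity via heat shock element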
Hsp70 activator: transcriptional activators of Hsp70. HeLa Hsp70 promoter luciferase reporter, luminescence; scaled: vehicle 0, proteasome-inhibitor control 100%. activation, % at 10 µM. hit rate 0.04% among 200,000. AID 1203;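 active = activation above the mean across all tested compounds plus 3 SD, cutoff set per campaign, cut at about 5.5% in these data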
STAT3 act: STAT3 signaling activation; U3A cells, IL-6 STAT3-luciferase reporter, luminescence; 100% = signal with IL-6 EC80 alone; hit rate 0.91% among 190,000; activation (% of control), % at 5.6 µM; AID 871;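 active = activation above the screen-wide mean of compound activation plus 3 SD, cut at about 130% in these data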
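Material: STAT1-lacking human U3A cells, STAT3 luciferase reporter | Benchmarks: IL-6-only wells as 100% reference | Probe or stimulus: IL-6 (33 ng/mL) | Timing: Compound 1 h, then IL-6 6 h at 37 °C | Detection: Luminescence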
Each line names hits and unclear results; the compound was inactive in the other large screens.

CCOC(=O)c1nc(NCc2ccccc2F)c2ccccc2n1	none
CSc1nc2ccc(S(=O)(=O)N3CCOCC3)cc2s1	STAT3 act 135
Cc1cc(/C=C2\SC(=S)N(Cc3ccco3)C2=O)c(C)n1-c1ccccc1	HSF1 inhib -66
Cn1c(=O)c2cn(-c3ccccc3)cc2n(C)c1=O	none
CCOC(=O)N1CCN(S(=O)(=O)c2ccc(C(=O)NNc3nc4c(C)cc(C)cc4s3)cc2)CC1	AHR activator 47
O=C(CSc1nnc(CCc2ccccc2)n1-c1ccc(Cl)cc1)c1ccccc1	HSF1 inhib -60.0
CC1=C(C(=O)Nc2ccc(C)cc2C)C(c2cccs2)NC(=S)N1 (configuration not stated)	none
CCOC(=O)Nc1nc2ccc(Cn3cccc3)cc2[nH]1	none (no result: PolyA inhibitor, PERK inh, AHR activator, Hsp70 activator, STAT3 act)
Cc1cccc(C)c1NC(=O)CN1C(=O)NC(C)(CCc2ccccc2)C1=O (configuration not stated)	HSF1 inhib -91
Cc1cc(NC(=O)CCS(=O)(=O)c2nc(-c3ccccc3)cc(C(F)(F)F)n2)no1	none (no result: PolyA inhibitor, PERK inh, HSF1 inhib, Hsp70 activator, STAT3 act)
COc1cccc(-c2cc(C(F)(F)F)n3nc(N)nc3n2)c1	AHR activator 68
COc1ccc(N2CCN(C(=O)COC(=O)CCc3ccccc3OC)CC2)cc1	none (no result: PERK inh, Hsp70 activator, STAT3 act)
O=C(CN1C(=O)CSc2ncccc21)Nc1ccccc1F	none (no result: PERK inh, Hsp70 activator, STAT3 act)
Cc1nn(CC(=O)N2CCCc3ccccc32)c(C)c1[N+](=O)[O-]	none
Cc1cc(N)ccc1-n1c(C)ccc1C	AHR activator 109.6
Nc1nc(Cl)nc2ccc(Br)cc12	AHR activator 59.0
NS(=O)(=O)c1ccc(-c2ccc(/C=C3\C(=O)Nc4ccccc43)o2)cc1	AHR activator 74 (no result: PERK inh, Hsp70 activator, STAT3 act)
CC(C)(C)C(O)C(Cc1ccccc1Cl)n1cncn1 (configuration not stated)	none (no result: PERK inh, Hsp70 activator, STAT3 act)
CCOc1ccc2c(C)nc(NC3=NC(C)(C)C=C(C)N3)nc2c1	AHR activator 64
O=C(N/N=C/c1ccc2c(c1)OCO2)c1cc(-c2ccccc2)nc2ccccc12	AHR activator 51
Cc1cccc(C)c1OCC(=O)NNC(=S)NC(=O)C1CC1	none (no result: PERK inh, Hsp70 activator, STAT3 act)
CCc1cc(C(=O)N2CCCC(CNC(=O)c3ccc(-c4ccccc4)cc3)C2)no1 (configuration not stated)	none
CCCOc1ccc(CC(=O)NCCc2ccccc2)cc1OC	none (no result: PERK inh, Hsp70 activator, STAT3 act)
O=S1(=O)N[C@H](c2ccccc2)C[C@H](c2ccc(C(F)(F)F)cc2)O1	HSF1 inhib -56.4 (no result: PERK inh, Hsp70 activator, STAT3 act)
O=C(Nc1nccs1)c1ccc2c(=O)n3c(nc2c1)CCCCC3	PolyA inhibitor inconclusive, AHR activator 76
Nc1nc(F)nc2c1ncn2[C@@H]1O[C@H](CO)[C@@H](O)[C@H]1O	HSF1 inhib -56 (no result: PERK inh, Hsp70 activator, STAT3 act)
CC1=CC(C)(C)NC(=S)N1C(C)c1ccccc1 (configuration not stated)	none (no result: PERK inh, Hsp70 activator, STAT3 act)
COc1ccc2nc(C)c3cc(C)oc3c2c1	none (no result: PolyA inhibitor, HSF1 inhib)
CC(CC(=O)N1CCN(C(=O)c2ccccc2)CC1)c1ccccc1 (configuration not stated)	none (no result: PERK inh, Hsp70 activator, STAT3 act)
c1ccc(-c2ncc(CSc3nncn3-c3ccccc3)s2)cc1	none
COc1ccccc1N1CCN(/N=C/C=C\c2ccccc2[N+](=O)[O-])CC1	none
Clc1ccc(/C=N/Nc2nc(Cl)nc3ccccc23)cc1	AHR activator 65
COc1ccc(-n2nc(C(=O)NCC(=O)NCCC3=CCCCC3)c3ccccc3c2=O)cc1OC	none (no result: PERK inh, Hsp70 activator, STAT3 act)
Cc1sc2nc(CN(Cc3cccs3)C(=O)NC3CCCCC3)[nH]c(=O)c2c1C	AHR activator 65
COc1ccc(C)cc1NC(=O)CCNS(=O)(=O)c1ccc2c(c1)CCC(=O)N2	none (no result: PERK inh, Hsp70 activator, STAT3 act)
Cn1cc(S(=O)(=O)N2CCc3ccccc32)cc1C(=O)NC(C)(C)C	none (no result: PERK inh, Hsp70 activator, STAT3 act)
CCOC(=O)C(C)Sc1nc(-c2ccccc2)nc2ccccc12 (configuration not stated)	none
COc1ccc(C(=O)Nc2ccc(C)cc2C(=O)c2ccccc2)cc1	none
COC(=O)c1scc(C)c1NC(=O)Nc1ccccc1	none
CC(C)c1ccc(S(=O)(=O)N2CCN(C(=O)CN3C(=O)c4ccccc4C3=O)CC2)cc1	none (no result: PolyA inhibitor, PERK inh, HSF1 inhib, Hsp70 activator, STAT3 act)
COc1cccc(-n2nnnc2SCC(=O)Nc2ccc(NC(C)=O)cc2)c1	none (no result: PERK inh, Hsp70 activator, STAT3 act)
COP(=O)(OC)C(Nc1ccc([N+](=O)[O-])cc1)c1ccccc1 (configuration not stated)	none (no result: Hsp70 activator, STAT3 act)
c1coc(-c2ccnc(-n3cccc3)n2)c1	none
O=C(COC(=O)C1CC2CCCC(C1)C2=O)NC1CCCCC1 (configuration not stated)	none (no result: PolyA inhibitor, PERK inh, HSF1 inhib, Hsp70 activator, STAT3 act)
c1csc(-c2nn3c(C4COc5ccccc5O4)nnc3s2)c1 (configuration not stated)	AHR activator 62 (no result: HSF1 inhib)
CCc1ccc(/C(C)=N/NC(=O)C(O)c2ccccc2)s1 (configuration not stated)	none (no result: PERK inh, Hsp70 activator, STAT3 act)
CC(C)N(C(=O)/C=C/c1cccc([N+](=O)[O-])c1)C(C)C	PERK inh 3.6
CCc1ccc(N2C(=O)CC(Cn3nc(C)cc3C)C2=O)cc1 (configuration not stated)	none (no result: Hsp70 activator, STAT3 act)
COc1cccc(C(=O)NNC(=O)c2sccc2-n2cccc2)c1	AHR activator 69
N#Cc1cc2c(nc1SCC(=O)N1CCOCC1)CCCCC2	HSF1 inhib -67
COc1ccc(NC(=O)c2cccc(OC(F)F)c2)cc1Cl	AHR activator 49
Cc1csc(N/N=C/c2c(F)cccc2Cl)n1	AHR activator 57 (no result: PERK inh, Hsp70 activator, STAT3 act)
Cn1c(N)c(C(=O)COC(=O)[C@H](Cc2ccccc2)N2C(=O)c3ccccc3C2=O)c(=O)n(C)c1=O	AHR activator 58
O=C(Nc1cc2c(oc1=O)CCCC2=O)c1ccccc1	AHR activator 62
CN(C)S(=O)(=O)c1ccc(NC(=O)/C=C/c2ccccc2Cl)cc1	none
CN(Cc1nc(-c2ccccc2)no1)C(=O)c1ccc2c(c1)OCO2	HSF1 inhib -59.3 (no result: PERK inh, Hsp70 activator, STAT3 act)
N#CC1(NC(=O)CSc2n[nH]c(-c3ccccc3)n2)CCCCC1	none (no result: PERK inh, Hsp70 activator, STAT3 act)
O=C(/C=C/c1cccs1)c1cc(Br)ccc1OC(=O)N1CCOCC1	AHR activator 52.9
COc1ccc(NC(=O)c2c(NC(=O)CNCc3ccco3)sc3c2CCC3)cc1	AHR activator 53
COc1cccc(OCc2cc(/C=N/Nc3ccc(C(=O)O)cc3)ccc2OC)c1	HSF1 inhib -73 (no result: Hsp70 activator, STAT3 act)
COc1ccc(OCC(=O)N2CCN(c3cccc(C(F)(F)F)c3)CC2)cc1	HSF1 inhib -87
Cc1ccc(-c2ccnc3c(Br)c(C)nn23)cc1	none (no result: PERK inh, Hsp70 activator, STAT3 act)
COc1cc(NC(=O)c2cc3ccccc3o2)c(OC)cc1Cl	AHR activator 61.5, STAT3 act 153.8
COC(=O)c1[nH]c2ccc(C)cc2c1NC(=O)NC1CCCCC1	none
CC1CC(C)CN(C2CCCCC2NS(=O)(=O)c2ccc(Cl)cc2)C1 (configuration not stated)	none (no result: PERK inh, Hsp70 activator, STAT3 act)
Cc1cccc(NC(=O)c2ccc(NCC3CCCO3)c([N+](=O)[O-])c2)c1 (configuration not stated)	none
Cc1cc(C)n(-c2nc(NCCO)c3c4c(sc3n2)CCCC4)n1	AHR activator 47
COc1ccc(C(=O)N=c2sc3ccccc3n2C)cc1	STAT3 act 134
